How the values were obtained:
MCF7 [1] = assay: Cytotoxicity against human MCF7 cells assessed as cell viability at 50 uM after 72 hrs by fluorescence microplate reader method; format: functional; details: MCF7, 72 h, read-out: Activity
K562 [2] = assay: Cytotoxicity against human K562 cells assessed as cell viability at 50 uM after 72 hrs by fluorescence microplate reader method; format: functional; details: K562, 72 h, read-out: Activity
[3] = biological target: Cyclin-dependent kinase 2/cyclin E1 (Homo sapiens, UniProt P24941); assay: Inhibition of CDK2/Cyclin E (unknown origin) expressed in baculoviral infected insect Sf9 cells using histone H1 as substrate in presence of [gamma-33P]ATP
[4] = Cytotoxicity against human G361 cells assessed as cell viability at 50 uM after 72 hrs by fluorescence microplate reader method; format: functional; details: G-361, 72 h, read-out: Activity
MCF7 [5] = assay: Cytotoxicity against human MCF7 cells assessed as cell viability after 72 hrs by fluorescence microplate reader method; format: functional, cell-based; details: MCF7, 72 h
Outline: (§1)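 Cells were exposed to three-fold compound dilutions in triplicate for 72 h. Viability was read after adding Calcein AM, as live-cell fluorescence at 485/538 nm (excitation/emission).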

K562 [6] = assay: Cytotoxicity against human K562 cells assessed as cell viability after 72 hrs by fluorescence microplate reader method; format: functional, cell-based; details: K562, 72 h; outline: as §1
[7] = Cytotoxicity against human G361 cells assessed as cell viability after 72 hrs by fluorescence microplate reader method; format: functional, cell-based; details: G-361, 72 h; outline: as §1
G-361 = assay: Induction of apoptosis in human G361 cells assessed as activation of caspases-3/7 at 50 uM using Ac-DEVD-AMC as substrate after 6 hrs by fluorescence microplate reader method relative to control; format: functional
Outline: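 G361 cells were seeded at 20,000 cells/well overnight, then treated with compound for 24 h. A 3x caspase-3/7 buffer (HEPES pH 7.4, NaCl, KCl, MgCl2, EGTA, Nonidet P40, CHAPS, sucrose, DTT, PMSF) containing Ac-DEVD-AMC substrate was added, and plates were incubated at 37 °C. Fluorescence at 346/442 nm was read after 6 h and expressed relative to untreated control.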

Row | SMILES | viability at 50 µM (MCF7 [1]) [%] | viability at 50 µM (K562 [2]) [%] | IC50 ([3]; read-out: IC50) [µM] | IC50 ([3]; read-out: pIC50 (converted)) [µM] | viability at 50 µM [4] [%] | IC50 (MCF7 [5]) [µM] | IC50 (K562 [6]) [µM] | IC50 [7] [µM] | fold change (FC) (G-361)
1 | c1cnc2[nH]cc(CCn3cc(-c4c[nH]c5ncccc45)nn3)c2c1 | 71.4 | 58.6 | 7.2 | 7.94 | 53 | 87.1 | 39.5 | 44.2 | 1.2
2 | O=C(CCn1nncc1-c1cc2cccnc2[nH]1)c1c[nH]c2ncccc12 | – | – | 36.1 | 31.6 | 62.7 | > 25 | > 25 | > 50 | –
3 | O=C(CCn1cc(-c2cc3cccnc3[nH]2)nn1)c1c[nH]c2ncccc12 | 41.2 | 75.8 | 3.6 | 3.98 | 62.4 | > 25 | > 25 | > 50 | 1.2
4 | O=S(=O)(c1ccccc1)n1cc(Cn2cc(-c3c[nH]c4ncccc34)nn2)c2cccnc21 | 78.7 | 73.3 | 25.8 | 25.1 | 86.1 | > 25 | > 25 | > 50 | 7.5
5 | c1ccc(-c2cn(CCc3c[nH]c4ncccc34)nn2)cc1 | 65.6 | 65.7 | > 50 | 100 | 43.3 | > 50 | > 50 | 33.6 | 3.1
6 | O=S(=O)(c1ccccc1)n1c(-c2cn(CCc3c[nH]c4ncccc34)nn2)cc2cccnc21 | 76.2 | 82.7 | > 25 | 25.1 | 71.1 | > 25 | > 25 | > 50 | 2.1
7 | O=S(=O)(c1ccccc1)n1c(-c2cn(CCCc3c[nH]c4ncccc34)nn2)cc2cccnc21 | 84.1 | 89.2 | 18 | 20 | 86.8 | > 25 | > 25 | > 50 | 1.8
8 | O=C(Cn1nncc1-c1cc2cccnc2[nH]1)c1c[nH]c2ncccc12 | 98 | 91.1 | 3 | 3.16 | 96.3 | > 25 | > 25 | > 50 | 2.2
9 | O=C(Cn1cc(-c2cc3cccnc3[nH]2)nn1)c1c[nH]c2ncccc12 | 84.9 | 91.4 | 9.2 | 10 | 82 | > 25 | > 25 | > 50 | 1.7
10 | c1cnc2[nH]c(Cn3cc(-c4c[nH]c5ncccc45)nn3)cc2c1 | 84.5 | 81.9 | 18.4 | 20 | 88.6 | 47.4 | > 50 | > 50 | 2.1
11 | c1cnc2[nH]c(-c3cn(CCCc4c[nH]c5ncccc45)nn3)cc2c1 | 80.5 | 91.5 | 8.7 | 7.94 | 81.8 | > 25 | > 25 | > 50 | 1.9
12 | CC[C@H](CO)Nc1nc(NCc2ccccc2)c2ncn(C(C)C)c2n1 [SELICICLIB] | – | – | – | – | – | 27.2 | 30.9 | 20.8 | –
13 | c1cnc2[nH]c(-c3cnnn3CCc3c[nH]c4ncccc34)cc2c1 | 74.4 | 70 | 27.6 | 25.1 | 69.5 | > 25 | > 25 | > 50 | 2
14 | O=C(Cn1cc(-c2ccccc2)nn1)c1c[nH]c2ncccc12 | 82.8 | 95.9 | > 50 | 100 | 86.8 | > 25 | > 25 | > 50 | 1.5
15 | O=S(=O)(c1ccccc1)n1cc(Cn2cc(-c3cc4cccnc4[nH]3)nn2)c2cccnc21 | 72.6 | 90.2 | > 25 | 25.1 | 76.4 | > 25 | > 25 | > 50 | 1.6
16 | O=C(Cn1cc(-c2c[nH]c3ncccc23)nn1)c1c[nH]c2ncccc12 | 83.5 | 88 | 29.3 | 31.6 | 84.1 | > 25 | > 25 | > 50 | 2.2
17 | c1cnc2[nH]cc(CCn3nncc3-c3c[nH]c4ncccc34)c2c1 | 58 | 59.2 | 9.1 | 10 | 65.7 | > 25 | > 25 | > 50 | 1.9
18 | O=C(Cn1nncc1-c1c[nH]c2ncccc12)c1c[nH]c2ncccc12 | 75.2 | 76.6 | 1.1 | 1 | 63 | > 25 | > 25 | > 50 | 2.9
19 | c1cnc2[nH]c(Cn3cc(-c4cc5cccnc5[nH]4)nn3)cc2c1 | 74.8 | 97.6 | 1.9 | 2 | 90.6 | > 25 | > 25 | > 50 | 1.9
20 | c1cnc2[nH]cc(CCCn3nncc3-c3c[nH]c4ncccc34)c2c1 | 59.9 | 63.4 | 2.7 | 2.51 | 26.5 | > 25 | > 25 | 33.4 | 4.2
21 | Cc1ccc(NC(=O)c2ccc(CN3CCN(C)CC3)cc2)cc1Nc1nccc(-c2cccnc2)n1 [IMATINIB] | – | – | – | – | – | > 10 | 0.73 | – | –
22 | O=C(CCn1nncc1-c1c[nH]c2ncccc12)c1c[nH]c2ncccc12 | 77.5 | 73.8 | 13.4 | 12.6 | 78.7 | > 25 | > 25 | > 50 | 3.3

Reference: ChEMBL document CHEMBL3763042, “Synthesis, biological evaluation and molecular modeling of a novel series of 7-azaindole based tri-heterocyclic compounds as potent CDK2/Cyclin E inhibitors” (Eur J Med Chem, 2016)
